Where a SMILES comes first, the peptide text is derived from it.
How the values were obtained:
Bos taurus [1] = species on record: Bos taurus; assay: Enhancement of [3H]ADTN to dopamine receptors at concentration of 10 nM
Procedure, shortened: (§1)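 Bovine caudate homogenized in 50 mM Tris-HCl pH 7.7 and spun twice at 40000 g. Pellet taken up in 50 mM Tris pH 7.1 with 0.1% ascorbic acid, 120 mM NaCl, 5 mM KCl, 2 mM CaCl2 and 10 μM pargyline. 0.4-0.6 mg protein incubated with 8 nM [3H]ADTN ± peptide (1, 10 or 100 nM), triplicate, 37 °C. Bound ligand collected by GF/B filtration and counted by scintillation.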

Bos taurus [2] = species on record: Bos taurus; assay: Enhancement of [3H]ADTN to dopamine receptors at concentration of 100 nM; procedure, shortened: as §1
Bos taurus [3] = species on record: Bos taurus; assay: Enhancement of [3H]-ADTN to dopamine receptors at concentration of 1 nM; procedure, shortened: as §1

**Q.** What does the source list for `CC(C)C[C@H](NC(=O)[C@@H]1CCCN1)C(=O)NCC(N)=O` (H-Pro-Leu-Gly-NH2)?
**A.** Enhancement (Bos taurus [1]): 28%; Enhancement (Bos taurus [2]): 46.2%; Enhancement (Bos taurus [3]): 16%

Source: ChEMBL document CHEMBL1123254, “Dopamine receptor modulation by Pro-Leu-Gly-NH2 analogues possessing cyclic amino acid residues at the C-terminal position” (J Med Chem, 1986)
